In ChEMBL document CHEMBL1149444, “Discovery of imidazo[1,2-b][1,2,4]triazines as GABA(A) alpha2/3 subtype selective agonists for the treatment of anxiety” (J Med Chem, 2006):
The source made the active and inactive calls. The rule behind the calls is not given here.

What was measured:
[1] = tested on: Rattus norvegicus; experiment: Activity in rat elevated plus maze assay at 1 mg/kg, po; format: functional, organism-based; set-up: dose 1 mg/kg
Outline: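 Rats given test compound orally 30 min before a 5 min elevated plus maze session; vehicle 0.5% methyl cellulose po. Read-out is time on open arms as percentage of total time. n = 18 per group. Significance versus vehicle at p < 0.05.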

[2] = Half life in dog at 1 mg/kg, iv or 1 mg/kg, po; format: ADME, organism-based, Canis lupus familiaris; details: in vivo
Outline: (§1)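 Pharmacokinetics in rat, dog or rhesus after 1 mg/kg iv and 1 mg/kg po dosing. Plasma clearance (mL/min/kg), half-life (h), volume of distribution (L/kg) and oral bioavailability (%) were derived.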

[3] = tested on: Mus musculus; experiment: Impairment in mouse rotarod assay upto 10 mg/kg, po; format: functional, organism-based; set-up: dose 10 mg/kg
Outline: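 Mouse rotarod test for sedation or myorelaxation after oral dosing up to 10 mg/kg. n = 8 per group. Significance versus vehicle at p < 0.05.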

[4] = Half life in rat at 1 mg/kg, […] 1 mg/kg, po; format: ADME, organism-based; details: in vivo
Outline: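 Rat pharmacokinetics after dosing at 1 mg/kg iv and 1 mg/kg po. Plasma clearance in mL/min/kg, half-life in h and volume of distribution in L/kg.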

[5] = tested on: Squirrel monkey; experiment: Anxiolytic effect in squirrel monkey conditioned emotional response test at 0.3 mg/kg, po; format: functional, organism-based; set-up: dose 0.3 mg/kg; details: Saimiri sciureus
Outline: (§2)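 Squirrel monkeys dosed po in 0.5% methyl cellulose vehicle. Anxiolysis was read as reversal of the suppression of lever pressing caused by a light cue signalling possible electric shock. Sedation was read as the rate of lever pressing for fruit juice reward on an RPI30 schedule. n = 10-11 per group, p < 0.05 versus vehicle.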

[6] = biological target: T1, GABA-A receptor; alpha-5/beta-3/gamma-2 (Homo sapiens, UniProt P18507+P28472+P31644); experiment: Displacement of [3H] Ro15-1788 from recombinant human GABAA alpha-5 receptor plus beta3gamma2 expressed in L(tk-) cells; format: cell-based
T1 sequence (P18507 whole entry): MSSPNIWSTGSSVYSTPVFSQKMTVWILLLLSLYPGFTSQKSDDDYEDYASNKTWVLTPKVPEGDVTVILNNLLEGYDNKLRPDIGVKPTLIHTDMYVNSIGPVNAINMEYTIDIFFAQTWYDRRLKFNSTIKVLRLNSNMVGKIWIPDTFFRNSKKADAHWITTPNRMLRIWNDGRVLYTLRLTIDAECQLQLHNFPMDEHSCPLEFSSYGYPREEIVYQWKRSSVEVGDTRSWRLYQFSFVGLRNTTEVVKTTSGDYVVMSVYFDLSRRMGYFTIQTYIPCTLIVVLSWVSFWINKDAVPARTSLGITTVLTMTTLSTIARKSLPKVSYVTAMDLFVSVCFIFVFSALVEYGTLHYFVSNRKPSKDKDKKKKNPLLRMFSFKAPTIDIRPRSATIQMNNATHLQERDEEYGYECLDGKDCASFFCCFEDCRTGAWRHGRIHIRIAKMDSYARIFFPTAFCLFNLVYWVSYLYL
T1 sequence (P28472 whole entry): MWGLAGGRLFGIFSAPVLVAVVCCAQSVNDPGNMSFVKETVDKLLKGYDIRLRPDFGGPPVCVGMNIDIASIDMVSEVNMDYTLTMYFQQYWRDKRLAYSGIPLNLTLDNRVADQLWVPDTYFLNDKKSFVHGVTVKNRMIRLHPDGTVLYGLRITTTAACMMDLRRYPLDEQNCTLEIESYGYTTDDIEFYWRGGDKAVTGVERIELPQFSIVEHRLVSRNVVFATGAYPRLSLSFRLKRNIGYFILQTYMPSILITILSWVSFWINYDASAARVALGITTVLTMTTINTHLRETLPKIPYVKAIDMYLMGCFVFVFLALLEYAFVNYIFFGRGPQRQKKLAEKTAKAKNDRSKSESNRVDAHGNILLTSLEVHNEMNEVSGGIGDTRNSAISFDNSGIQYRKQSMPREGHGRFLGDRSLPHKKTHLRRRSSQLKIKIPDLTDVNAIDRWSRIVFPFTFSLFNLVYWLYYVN
T1 sequence (P31644 whole entry): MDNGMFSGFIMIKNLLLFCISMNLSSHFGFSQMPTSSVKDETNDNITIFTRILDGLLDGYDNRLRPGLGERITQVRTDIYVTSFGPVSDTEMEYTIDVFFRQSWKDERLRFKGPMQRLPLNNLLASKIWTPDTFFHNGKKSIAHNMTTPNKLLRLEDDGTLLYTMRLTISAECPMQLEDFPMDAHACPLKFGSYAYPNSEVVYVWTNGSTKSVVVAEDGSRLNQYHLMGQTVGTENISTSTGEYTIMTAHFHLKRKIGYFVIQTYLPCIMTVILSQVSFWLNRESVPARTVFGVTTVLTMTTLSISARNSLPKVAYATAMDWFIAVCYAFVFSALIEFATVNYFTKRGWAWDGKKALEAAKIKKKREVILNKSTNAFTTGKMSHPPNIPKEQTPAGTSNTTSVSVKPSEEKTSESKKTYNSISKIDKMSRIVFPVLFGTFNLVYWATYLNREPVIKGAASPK
Outline: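 Inhibition of [3H]Ro15-1788 binding to human recombinant GABAA receptors stably expressed in L(tk-) cells, alpha subunit combined with beta3 and gamma2. Six to eight test concentrations spaced in half-log units. Ki reported as geometric mean of n = 2-12.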

[7] = organism: Rattus norvegicus; experiment: Plasma concentration in rat; format: ADME, organism-based; details: in vivo
Outline: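 Central benzodiazepine receptor occupancy in rat after oral dosing, measured by displacement of [3H]Ro15-1788 binding. Plasma concentration was measured at the dose giving 50% occupancy.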

[8] = biological target: GABA-A receptor; alpha-1/beta-3/gamma-2 (Homo sapiens) (UniProt P14867+P18507+P28472); experiment: Efficacy against recombinant human GABAA alpha1 receptor plus beta3gamma2 expressed in L(tk-) cells by whole cell patch clamp method relative to chlordiazepoxide; format: functional, cell-based
Outline: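 Whole-cell patch clamp on L(tk-) cells stably expressing the receptor (alpha plus beta3gamma2). GABA applied at an EC20-equivalent concentration. Modulation of the current measured with increasing test concentrations. Efficacy expressed relative to the maximal chlordiazepoxide response (set at 1.00) or as a percentage.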

[9] = tested on: Squirrel monkey; experiment: Sedation in squirrel monkey conditioned emotional response test at 10 mg/kg, po; format: functional, organism-based; set-up: dose 10 mg/kg; details: Saimiri sciureus; outline: as §2
[10] = Volume of distribution in rhesus at 1 mg/kg, iv or 1 mg/kg, po; format: ADME, organism-based, Macaca mulatta; details: rhesus monkey, in vivo, read-out: Vdss; outline: as §1

CC(C)(O)c1cnn2c(-c3ccc(F)c(-c4c(F)cccc4C#N)c3)cnc2n1
Activity [1]: Active | half-life [2]: 6.5 h | Activity [3]: inactive | half-life [4]: 11 h | Activity [5]: Active | Ki [6]: 1.1 nM | concentration [7]: 56 nM | Efficacy [8]: 3% | Activity [9]: inactive | Vd [10]: 2.1 L/kg
